Data set [1] in a line: Chromatographic measure of drug lipophilicity. It counts as physicochemical.
The nature of data set [2]: Half life of the drug was determined in the presence of 2-mercaptoethanol. The following applies: solution containing 2-mercaptoethanol. The format is ADME.
The subject of data set [3] is Nucleic Acid. The experiment in a line: Binding constant to poly (dA-dT) was determined in calf thymus DNA by a fluorometric method. The format is functional.
Data set [4] relates to P388. The experiment in a line: Percent increase in the life span of treated mice over a group of control mice injected with p388 tumor alone when administered intraperitoneally (9) as a solution in 0.1 mL of 30%,v/v, ethanol/water. The format is functional, Mus musculus.
The nature of data set [5]: Acid dissociation constant was determined. It counts as ADME. The method in brief: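 Acridine pKa measured spectrophotometrically in 20% aqueous DMF. Values in parentheses were not measured directly: they were obtained by subtracting 0.25 pKa unit from values determined for the corresponding de-1'-NHSO2CH3 derivatives.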
Data set [6] concerns L1210. Kind of data set: Reduce in the cell count when drug added to the murine L1210 leukemia cell cultures for 70 h. It counts as functional. The following applies: Mus musculus, L1210, 70 h; read-out: ID50 (the source's name).
The test system of data set [7] is P388. The experiment in a line: Percent increase in the life span of treated mice over a group of control mice injected with p388 tumor alone when administered intraperitoneally (>500) as a solution in 0.1 mL of 30%,v/v, ethanol/water; Inactive. The following applies: Mus musculus. The format is functional.
The subject of data set [8] is P388. The experiment in a line: Optimal dose administered intraperitoneally in. It counts as functional, Mus musculus.

Calls of active or inactive are those of the source. No cut-off for these calls is given here.

Five molecules from ChEMBL document CHEMBL1122464 (J Med Chem, 1983) can be followed below.

Usually half-life stands for the time in which the quantity being followed falls by half. As a reminder, the ILS is the gain in survival time of treated over control animals, in per cent. As usually defined, the pKa is the pH at which an ionisable group is half protonated.

In data set [1], `COc1cc(NS(C)(=O)=O)ccc1Nc1c2ccccc2nc2ccccc12` [AMSACRINE] registered a Rm of 0.18. Moreover, the half-life in data set [2] came to 1.8 min. Besides, in data set [3], the K turned out to be 290000 M⁻¹. In data set [4], the increase in life span (ILS) was found to be 111%.
`COc1cc(NS(C)(=O)=O)cc(OC)c1Nc1c2ccccc2nc2ccccc12`: the Rm in data set [1] came out at 0.36. Besides, the half-life in data set [2] was over 70 min. In data set [5], the pKa stood at 7.63. In addition, the IC50 in data set [6] worked out at 4900 nM. The ILS result in data set [7] was “inactive”.
The molecule `Cc1cc(NS(C)(=O)=O)ccc1Nc1c2ccccc2nc2ccccc12` returned a Rm in data set [1] of 0.15. In addition, in data set [2], the half-life worked out at 54 min. In addition, the K in data set [3] is 380000 M⁻¹. Besides, the IC50 in data set [6] was determined as 100 nM.
The molecule `Cc1cc(NS(C)(=O)=O)cc(C)c1Nc1c2ccccc2nc2ccccc12` came in with a Rm in data set [1] of 0.41. Further, in data set [2], the half-life is over 70 min. The pKa in data set [5] was found to be 7.6. Also, the IC50 in data set [6] is over 10000 nM. In addition, in data set [7], the ILS result was “inactive”.
In data set [1], `CS(=O)(=O)Nc1ccc(Nc2c3ccccc3nc3ccccc23)cc1` displayed a Rm of 0. For the same molecule, in data set [2], the half-life was found to be 0.92 min. Moreover, the IC50 in data set [6] amounted to 35 nM. This molecule also came in with an OD in data set [8] of 66 mg/kg/day.
